Experimental data reported in ChEMBL document CHEMBL1152521, “Synthesis and biological evaluation of radioiodinated 2,5-diphenyl-1,3,4-oxadiazoles for detecting beta-amyloid plaques in the brain” (Bioorg Med Chem, 2009).
Values belong to the compound of their own block, whether it stands above or below them. Calls of active or inactive are those of the source. No cut-off for these calls is given here.

Tests used:
[1] = system: Stomach; experiment: Biodistribution in ddY mouse stomach assessed per organ at 0.2 to 0.4 uCi, iv after 2 mins post-injection by gamma counting; format: ADME, organism-based; settings: in vivo
How it was run: (§1)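 Normal ddY mice (5-week-old, 22-25 g) were injected by tail vein with 0.2–0.4 μCi of 125I ligand in saline (100 μL) containing 10 μL ethanol. At 2, 10, 30 or 60 min the stomach was removed and gamma counted. Values are % injected dose per organ, mean (SD) of 4-6 animals.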

[2] = system: Intestine; experiment: Biodistribution in ddY mouse intestine at 0.2 to 0.4 uCi, iv after 2 mins post-injection by gamma counting; format: ADME, organism-based; settings: in vivo
How it was run: (§2)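 Normal ddY mice (5-week-old, 22-25 g) received 0.2–0.4 μCi of the 125I-labelled agent by tail-vein injection in 100 μL saline containing 10 μL ethanol. Animals were killed at 2, 10, 30 or 60 min, and organs were removed, weighed and gamma counted. Values are % injected dose per gram, mean (SD) of 4-6 animals.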

[3] = system: Kidney; experiment: Biodistribution in ddY mouse kidney at 0.2 to 0.4 uCi, iv after 60 mins post-injection by gamma counting; format: ADME, organism-based; settings: in vivo, 1 h; how it was run: as §2
[4] = system: Spleen; experiment: Biodistribution in ddY mouse spleen at 0.2 to 0.4 uCi, iv after 10 mins post-injection by gamma counting; format: ADME, organism-based; settings: in vivo; how it was run: as §2
[5] = system: Heart; experiment: Biodistribution in ddY mouse heart at 0.2 to 0.4 uCi, iv after 2 mins post-injection by gamma counting; format: ADME, organism-based; settings: in vivo; how it was run: as §2
[6] = system: Spleen; experiment: Biodistribution in ddY mouse spleen at 0.2 to 0.4 uCi, iv after 60 mins post-injection by gamma counting; format: ADME, organism-based; settings: in vivo, 1 h; how it was run: as §2
[7] = system: Liver; experiment: Biodistribution in ddY mouse liver at 0.2 to 0.4 uCi, iv after 2 mins post-injection by gamma counting; format: ADME, organism-based; settings: in vivo; how it was run: as §2
[8] = system: Blood; experiment: Biodistribution in ddY mouse blood at 0.2 to 0.4 uCi, iv after 10 mins post-injection by gamma counting; format: ADME, organism-based; settings: in vivo; how it was run: as §2
[9] = system: Pancreas; experiment: Biodistribution in ddY mouse pancreas at 0.2 to 0.4 uCi, iv after 30 mins post-injection by gamma counting; format: ADME, organism-based; settings: in vivo, 0.5 h; how it was run: as §2
[10] = system: Pancreas; experiment: Biodistribution in ddY mouse pancreas at 0.2 to 0.4 uCi, iv after 60 mins post-injection by gamma counting; format: ADME, organism-based; settings: in vivo, 1 h; how it was run: as §2
[11] = system: Pancreas; experiment: Biodistribution in ddY mouse pancreas at 0.2 to 0.4 uCi, iv after 10 mins post-injection by gamma counting; format: ADME, organism-based; settings: in vivo; how it was run: as §2
[12] = system: Brain; experiment: Biodistribution in ddY mouse brain at 0.2 to 0.4 uCi, iv after 2 mins post-injection by gamma counting; format: ADME, organism-based; settings: in vivo; how it was run: as §2
[13] = system: Blood; experiment: Biodistribution in ddY mouse blood at 0.2 to 0.4 uCi, iv after 30 mins post-injection by gamma counting; format: ADME, organism-based; settings: in vivo, 0.5 h; how it was run: as §2
[14] = system: Brain; experiment: Biodistribution in ddY mouse brain at 0.2 to 0.4 uCi, iv after 60 mins post-injection by gamma counting; format: ADME, organism-based; settings: in vivo, 1 h; how it was run: as §2
[15] = system: Liver; experiment: Biodistribution in ddY mouse liver at 0.2 to 0.4 uCi, iv after 30 mins post-injection by gamma counting; format: ADME, organism-based; settings: in vivo, 0.5 h; how it was run: as §2
[16] = system: Liver; experiment: Biodistribution in ddY mouse liver at 0.2 to 0.4 uCi, iv after 10 mins post-injection by gamma counting; format: ADME, organism-based; settings: in vivo; how it was run: as §2
[17] = system: Brain; experiment: Biodistribution in ddY mouse brain at 0.2 to 0.4 uCi, iv after 30 mins post-injection by gamma counting; format: ADME, organism-based; settings: in vivo, 0.5 h; how it was run: as §2
[18] = system: Blood; experiment: Biodistribution in ddY mouse blood at 0.2 to 0.4 uCi, iv after 60 mins post-injection by gamma counting; format: ADME, organism-based; settings: in vivo, 1 h; how it was run: as §2
[19] = system: Intestine; experiment: Biodistribution in ddY mouse intestine at 0.2 to 0.4 uCi, iv after 30 mins post-injection by gamma counting; format: ADME, organism-based; settings: in vivo, 0.5 h; how it was run: as §2
[20] = system: Blood; experiment: Biodistribution in ddY mouse blood at 0.2 to 0.4 uCi, iv after 2 mins post-injection by gamma counting; format: ADME, organism-based; settings: in vivo; how it was run: as §2
[21] = system: Kidney; experiment: Biodistribution in ddY mouse kidney at 0.2 to 0.4 uCi, iv after 30 mins post-injection by gamma counting; format: ADME, organism-based; settings: in vivo, 0.5 h; how it was run: as §2
[22] = system: Spleen; experiment: Biodistribution in ddY mouse spleen at 0.2 to 0.4 uCi, iv after 2 mins post-injection by gamma counting; format: ADME, organism-based; settings: in vivo; how it was run: as §2
[23] = system: Liver; experiment: Biodistribution in ddY mouse liver at 0.2 to 0.4 uCi, iv after 60 mins post-injection by gamma counting; format: ADME, organism-based; settings: in vivo, 1 h; how it was run: as §2
[24] = system: Kidney; experiment: Biodistribution in ddY mouse kidney at 0.2 to 0.4 uCi, iv after 10 mins post-injection by gamma counting; format: ADME, organism-based; settings: in vivo; how it was run: as §2
[25] = system: Heart; experiment: Biodistribution in ddY mouse heart at 0.2 to 0.4 uCi, iv after 30 mins post-injection by gamma counting; format: ADME, organism-based; settings: in vivo, 0.5 h; how it was run: as §2
[26] = system: Kidney; experiment: Biodistribution in ddY mouse kidney at 0.2 to 0.4 uCi, iv after 2 mins post-injection by gamma counting; format: ADME, organism-based; settings: in vivo; how it was run: as §2
[27] = system: Stomach; experiment: Biodistribution in ddY mouse stomach assessed per organ at 0.2 to 0.4 uCi, iv after 10 mins post-injection by gamma counting; format: ADME, organism-based; settings: in vivo; how it was run: as §1
[28] = system: Brain; experiment: Biodistribution in ddY mouse brain at 0.2 to 0.4 uCi, iv after 10 mins post-injection by gamma counting; format: ADME, organism-based; settings: in vivo; how it was run: as §2
[29] = system: Pancreas; experiment: Biodistribution in ddY mouse pancreas at 0.2 to 0.4 uCi, iv after 2 mins post-injection by gamma counting; format: ADME, organism-based; settings: in vivo; how it was run: as §2
[30] = system: Heart; experiment: Biodistribution in ddY mouse heart at 0.2 to 0.4 uCi, iv after 60 mins post-injection by gamma counting; format: ADME, organism-based; settings: in vivo, 1 h; how it was run: as §2
[31] = system: Spleen; experiment: Biodistribution in ddY mouse spleen at 0.2 to 0.4 uCi, iv after 30 mins post-injection by gamma counting; format: ADME, organism-based; settings: in vivo, 0.5 h; how it was run: as §2
[32] = system: Stomach; experiment: Biodistribution in ddY mouse stomach assessed per organ at 0.2 to 0.4 uCi, iv after 30 mins post-injection by gamma counting; format: ADME, organism-based; settings: in vivo, 0.5 h; how it was run: as §1
[33] = system: Intestine; experiment: Biodistribution in ddY mouse intestine at 0.2 to 0.4 uCi, iv after 60 mins post-injection by gamma counting; format: ADME, organism-based; settings: in vivo, 1 h; how it was run: as §2
[34] = system: Intestine; experiment: Biodistribution in ddY mouse intestine at 0.2 to 0.4 uCi, iv after 10 mins post-injection by gamma counting; format: ADME, organism-based; settings: in vivo; how it was run: as §2
[35] = system: Heart; experiment: Biodistribution in ddY mouse heart at 0.2 to 0.4 uCi, iv after 10 mins post-injection by gamma counting; format: ADME, organism-based; settings: in vivo; how it was run: as §2
[36] = system: Stomach; experiment: Biodistribution in ddY mouse stomach assessed per organ at 0.2 to 0.4 uCi, iv after 60 mins post-injection by gamma counting; format: ADME, organism-based; settings: in vivo, 1 h; how it was run: as §1
[37] = Octanol-phosphate buffer partition coefficient, log P at pH 7.4 by gamma counting of radioactivity
[38] = Displacement of [125I]IMPY from aggregated amyloid beta (1-42) by gamma counting
[39] = species on record: Mus musculus; experiment: Binding affinity to amyloid beta (1-42) in brain of transgenic 2576 mouse Alzheimer's model at 100 uM after 30 mins by thioflavin S staining-based fluorescence microscopic analysis
[40] = species on record: Mus musculus; experiment: Binding affinity to amyloid beta (1-42) in normal mouse brain at 100 uM after 30 mins by thioflavin S staining-based fluorescence microscopic analysis

- logD [37]: 2.58
- Ki [38]: 46.1 nM
- Activity [39]: Active
Compound: COc1ccc(-c2nnc(-c3ccc(I)cc3)o2)cc1

- Ki [38]: 349 nM
Compound: OCCOCCOc1ccc(-c2nnc(-c3ccc(I)cc3)o2)cc1

- Ki [38]: 282 nM
Compound: OCCOc1ccc(-c2nnc(-c3ccc(I)cc3)o2)cc1

- Activity [40]: inactive
- logD [37]: 2.43
- Ki [38]: 20.1 nM
- Activity [39]: Active
Compound: CN(C)c1ccc(-c2nnc(-c3ccc(I)cc3)o2)cc1

- Ki [38]: 230 nM
Compound: Oc1ccc(-c2nnc(-c3ccc(I)cc3)o2)cc1

Second part, the compound before the results:

Compound: COc1ccc(-c2nnc(-c3ccc([125I])cc3)o2)cc1
- Drug uptake [1]: 0.71 %ID
- Drug uptake [2]: 2.07 % ID/g
- Drug uptake [3]: 2.48 % ID/g
- Drug uptake [4]: 1.51 % ID/g
- Drug uptake [5]: 4.8 % ID/g
- Drug uptake [6]: 0.6 % ID/g
- Drug uptake [7]: 9.6 % ID/g
- Drug uptake [8]: 1.6 % ID/g
- Drug uptake [9]: 0.96 % ID/g
- Drug uptake [10]: 0.57 % ID/g
- Drug uptake [11]: 1.98 % ID/g
- Drug uptake [12]: 3.75 % ID/g
- Drug uptake [13]: 1.26 % ID/g
- Drug uptake [14]: 0.36 % ID/g
- Drug uptake [15]: 8.07 % ID/g
- Drug uptake [16]: 12.6 % ID/g
- Drug uptake [17]: 1.04 % ID/g
- Drug uptake [18]: 0.8 % ID/g
- Drug uptake [19]: 10.06 % ID/g
- Drug uptake [20]: 1.84 % ID/g
- Drug uptake [21]: 4.36 % ID/g
- Drug uptake [22]: 2.44 % ID/g
- Drug uptake [23]: 4.65 % ID/g
- Drug uptake [24]: 4.85 % ID/g
- Drug uptake [25]: 0.92 % ID/g
- Drug uptake [26]: 7.14 % ID/g
- Drug uptake [27]: 1.41 %ID
- Drug uptake [28]: 2.74 % ID/g
- Drug uptake [29]: 4.74 % ID/g
- Drug uptake [30]: 0.43 % ID/g
- Drug uptake [31]: 0.8 % ID/g
- Drug uptake [32]: 3.12 %ID
- Drug uptake [33]: 19.85 % ID/g
- Drug uptake [34]: 4.49 % ID/g
- Drug uptake [35]: 1.73 % ID/g
- Drug uptake [36]: 2.9 %ID

Compound: CN(C)c1ccc(-c2nc(-c3ccc(I)cc3)no2)cc1
- logD [37]: 3.22

Compound: CN(C)c1ccc(-c2nnc(-c3ccc([125I])cc3)o2)cc1
- Drug uptake [1]: 1.4 %ID
- Drug uptake [2]: 2.28 % ID/g
- Drug uptake [3]: 3.81 % ID/g
- Drug uptake [4]: 4.1 % ID/g
- Drug uptake [5]: 3.99 % ID/g
- Drug uptake [6]: 2.05 % ID/g
- Drug uptake [7]: 15.87 % ID/g
- Drug uptake [8]: 3.51 % ID/g
- Drug uptake [9]: 2.5 % ID/g
- Drug uptake [10]: 2.14 % ID/g
- Drug uptake [11]: 4.39 % ID/g
- Drug uptake [12]: 2.98 % ID/g
- Drug uptake [13]: 2.53 % ID/g
- Drug uptake [14]: 1.78 % ID/g
- Drug uptake [15]: 12.64 % ID/g
- Drug uptake [16]: 19.12 % ID/g
- Drug uptake [17]: 3.16 % ID/g
- Drug uptake [18]: 2.21 % ID/g
- Drug uptake [19]: 12.58 % ID/g
- Drug uptake [20]: 3.28 % ID/g
- Drug uptake [21]: 5.71 % ID/g
- Drug uptake [22]: 3.56 % ID/g
- Drug uptake [23]: 10.01 % ID/g
- Drug uptake [24]: 7.8 % ID/g
- Drug uptake [25]: 2.03 % ID/g
- Drug uptake [26]: 9.14 % ID/g
- Drug uptake [27]: 4.73 %ID
- Drug uptake [28]: 5.93 % ID/g
- Drug uptake [29]: 5.32 % ID/g
- Drug uptake [30]: 1.54 % ID/g
- Drug uptake [31]: 2.63 % ID/g
- Drug uptake [32]: 4.79 %ID
- Drug uptake [33]: 16.22 % ID/g
- Drug uptake [34]: 11.34 % ID/g
- Drug uptake [35]: 3.55 % ID/g
- Drug uptake [36]: 5.5 %ID

Compound: COc1ccc(-c2nc(-c3ccc(I)cc3)no2)cc1
- logD [37]: 3.37

Compound: OCCOCCOCCOc1ccc(-c2nnc(-c3ccc(I)cc3)o2)cc1
- Ki [38]: 258 nM
